In ChEMBL document CHEMBL3612047, “Synthesis, antiproliferative activity and possible mechanism of action of novel 2-acetamidobenzamides bearing the 2-phenoxy functionality” (Bioorg Med Chem, 2015):
Active and inactive are the calls of the source. The calls are words filed in the database; no cut-off is given here.

What was measured:
K562 [1] = assay: Growth inhibition of human K562 cells at 10 uM incubated for 24 hrs by trypan blue dye exclusion assay; assay type: functional; conditions: K562, 24 h, read-out: GI
Method in brief: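 K562 cells in medium with 5% FBS at 37 °C, 5% CO₂. About 2 × 10⁵ cells/mL cultured 24 h, then compound added at 10 μM. After 24 h exposure, cells counted by hemocytometer and viability scored by trypan blue exclusion, reported as percent growth inhibition.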

K562 [2] = assay: Growth inhibition of human K562 cells incubated for 24 hrs by trypan blue dye exclusion assay; assay type: functional, cell-based; conditions: K562, 24 h
Method in brief: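 K562 cells, about 2 × 10⁵ cells/mL, precultured 24 h, then exposed 24 h to a range of compound concentrations. Viable cells counted by hemocytometer with trypan blue exclusion to derive IC₅₀.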

[3] = Cytotoxicity against human HuDe cells incubated for 72 hrs by MTT assay; assay type: cell-based
Method in brief: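 HuDe primary culture from human epidermis, seeded at 2 × 10⁴ cells/mL. Test drugs at different concentrations, or 0.1% DMSO, added 24 h after seeding, with 72 h exposure. MTT (5 mg/mL in PBS) then applied for 3 h at 37 °C. Formazan solubilized with isopropanol/triton X-100/HCl and read at 570 nm with 690 nm blank.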

[4] = Growth inhibition of human NCI60 cells assessed as cell growth level at 10 uM by NCI standard protocol based method; assay type: functional; set-up: scale not given: the % may be the effect or the level left
Method in brief: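 NCI 60-cell-line screen (leukemia, lung, colon, melanoma, renal, ovarian, brain, breast, prostate) run to the NCI standard protocol. Single high dose of 10⁻⁵ M, read as growth percent. Mean graph midpoint is the arithmetic mean over all lines tested.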

HL-60(TB) = assay: Growth inhibition of human HL-60(TB) cells by NCI standard protocol based method; assay type: functional
Method in brief: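 Tested in the NCI 60-cell-line screen under its standard protocol. A single-dose prescreen was run at 10⁻⁵ M, then a five-dose assay. GI50 is the molar concentration that inhibits net cell growth by 50%.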

K562 [5] = assay: Growth inhibition of human K562 cells by NCI standard protocol based method; assay type: functional
Method in brief: (§1)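 NCI full 60-cell-line panel, 5-dose assay to the NCI standard protocol. GI₅₀ is the molar concentration inhibiting 50% net cell growth. Mean graph midpoint is averaged over all lines; where the effect is not reached, the highest tested concentration is used.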

[6] = Growth inhibition of human RPMI8226 cells by NCI standard protocol based method; assay type: functional; conditions: RPMI-8226; method in brief: as §1
SR = assay: Growth inhibition of human SR cells by NCI standard protocol based method; assay type: functional
Method in brief: (§2)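 NCI 60-cell-line screen, standard NCI protocol. Single high dose of 10⁻⁵ M first, then a 5-dose assay across the full panel. Reported as GI₅₀, TGI and LC₅₀, the molar concentrations giving 50% net growth inhibition, total growth inhibition and 50% net cell death. Where an effect was not reached, the highest tested concentration was used.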

A549 = assay: Growth inhibition of human A549/ATCC cells by NCI standard protocol based method; assay type: functional; method in brief: as §1
HOP-62 = assay: Growth inhibition of human HOP62 cells by NCI standard protocol based method; assay type: functional; method in brief: as §1
[7] = Growth inhibition of human HOP92 cells by NCI standard protocol based method; assay type: functional; conditions: HOP-92; method in brief: as §1
NCI-H226 = assay: Growth inhibition of human NCI-H226 cells by NCI standard protocol based method; assay type: functional; method in brief: as §1
NCI-H23 = assay: Growth inhibition of human NCI-H23 cells by NCI standard protocol based method; assay type: functional; method in brief: as §1
NCI-H460 = assay: Growth inhibition of human NCI-H460 cells by NCI standard protocol based method; assay type: functional; method in brief: as §1
NCI-H522 = assay: Growth inhibition of human NCI-H522 cells by NCI standard protocol based method; assay type: functional; method in brief: as §1
HCT-116 = assay: Growth inhibition of human HCT116 cells by NCI standard protocol based method; assay type: functional; method in brief: as §1
HCT-15 = assay: Growth inhibition of human HCT15 cells by NCI standard protocol based method; assay type: functional; method in brief: as §1
KM12 = assay: Growth inhibition of human KM12 cells by NCI standard protocol based method; assay type: functional; method in brief: as §1
SF-268 = assay: Growth inhibition of human SF268 cells by NCI standard protocol based method; assay type: functional; method in brief: as §1
[8] = Growth inhibition of human SF539 cells by NCI standard protocol based method; assay type: functional; conditions: SF-539; method in brief: as §1
SNB-19 = assay: Growth inhibition of human SNB19 cells by NCI standard protocol based method; assay type: functional; method in brief: as §2
SNB-75 = assay: Growth inhibition of human SNB75 cells by NCI standard protocol based method; assay type: functional; method in brief: as §2
M14 = assay: Growth inhibition of human M14 cells by NCI standard protocol based method; assay type: functional; method in brief: as §1
SK-MEL-2 = assay: Growth inhibition of human SK-MEL-2 cells by NCI standard protocol based method; assay type: functional; method in brief: as §1
SK-MEL-28 = assay: Growth inhibition of human SK-MEL-28 cells by NCI standard protocol based method; assay type: functional; method in brief: as §1
UACC-257 = assay: Growth inhibition of human UACC257 cells by NCI standard protocol based method; assay type: functional; method in brief: as §2
UACC-62 = assay: Growth inhibition of human UACC62 cells by NCI standard protocol based method; assay type: functional; method in brief: as §2
OVCAR-3 = assay: Growth inhibition of human OVCAR3 cells by NCI standard protocol based method; assay type: functional; method in brief: as §1
OVCAR-5 = assay: Growth inhibition of human OVCAR5 cells by NCI standard protocol based method; assay type: functional; method in brief: as §1
OVCAR-8 = assay: Growth inhibition of human OVCAR8 cells by NCI standard protocol based method; assay type: functional; method in brief: as §1
NCI/ADR-RES = assay: Growth inhibition of human NCI/ADR-RES cells by NCI standard protocol based method; assay type: functional; method in brief: as §1
SK-OV-3 = assay: Growth inhibition of human SKOV3 cells by NCI standard protocol based method; assay type: functional; method in brief: as §2
A498 = assay: Growth inhibition of human A498 cells by NCI standard protocol based method; assay type: functional; method in brief: as §1
ACHN = assay: Growth inhibition of human ACHN cells by NCI standard protocol based method; assay type: functional; method in brief: as §1
TK-10 = assay: Growth inhibition of human TK10 cells by NCI standard protocol based method; assay type: functional; method in brief: as §2
UO-31 = assay: Growth inhibition of human UO31 cells by NCI standard protocol based method; assay type: functional; method in brief: as §2
PC-3 = assay: Growth inhibition of human PC3 cells by NCI standard protocol based method; assay type: functional; method in brief: as §1
DU-145 = assay: Growth inhibition of human DU145 cells by NCI standard protocol based method; assay type: functional; method in brief: as §1
MCF7 = assay: Growth inhibition of human MCF7 cells by NCI standard protocol based method; assay type: functional; method in brief: as §1
MDA-MB-231 = assay: Growth inhibition of human MDA-MB-231 cells by NCI standard protocol based method; assay type: functional; method in brief: as §1
MDA-MB-468 = assay: Growth inhibition of human MDA-MB-468 cells by NCI standard protocol based method; assay type: functional; method in brief: as §1
[9] = Growth inhibition of human NCI60 cells by NCI standard protocol based method; assay type: functional; conditions: for TGI: read-out: pTGI (converted); method in brief: as §1
Tubulin (Homo sapiens) = Tubulin (Homo sapiens) (UniProt P68371+Q9H4B7+P0DPH7+P68366+Q13509+Q71U36+P04350+Q3ZCM7+P07437+P68363+Q9BQE3+Q6PEY2+Q13885+Q9BVA1+Q9BUF5); assay: Inhibition of tubulin (unknown origin) assembly; assay type: protein-complex assay

COc1ccc(NC(=O)COc2ccccc2)c(C(N)=O)c1
inhibition of growth at 10 µM (K562 [1]): 85.3%
IC50 (K562 [2]): 1100 nM
IC50 [3]: 942000 nM
Activity [4]: 25.81%
GI50 (HL-60(TB)): 340 nM
GI50 (K562 [5]): 245 nM
GI50 [6]: 1170 nM
GI50 (SR): 392 nM
GI50 (A549): 908 nM
GI50 (HOP-62): 1010 nM
GI50 [7]: 414 nM
GI50 (NCI-H226): 21500 nM
GI50 (NCI-H23): 1380 nM
GI50 (NCI-H460): 484 nM
GI50 (NCI-H522): 1190 nM
GI50 (HCT-116): 518 nM
GI50 (HCT-15): 432 nM
GI50 (KM12): 388 nM
GI50 (SF-268): 2420 nM
GI50 [8]: 441 nM
GI50 (SNB-19): 3200 nM
GI50 (SNB-75): 245 nM
GI50 (M14): 514 nM
GI50 (SK-MEL-2): 611 nM
GI50 (SK-MEL-28): 502 nM
GI50 (UACC-257): > 100000 nM
GI50 (UACC-62): 1050 nM
GI50 (OVCAR-3): 375 nM
GI50 (OVCAR-5): 5400 nM
GI50 (OVCAR-8): 3130 nM
GI50 (NCI/ADR-RES): 418 nM
GI50 (SK-OV-3): 2990 nM
GI50 (A498): 304 nM
GI50 (ACHN): 2250 nM
GI50 (TK-10): 23800 nM
GI50 (UO-31): 8720 nM
GI50 (PC-3): 464 nM
GI50 (DU-145): 1870 nM
GI50 (MCF7): 497 nM
GI50 (MDA-MB-231): 2030 nM
GI50 (MDA-MB-468): 345 nM
GI50 [9]: 891 nM
LC50 [9]: 97700 nM
TGI [9]: 49000 nM
inhibition (Tubulin (Homo sapiens)): inactive

NC(=O)c1cc(I)ccc1NC(=O)COc1ccccc1
inhibition of growth at 10 µM (K562 [1]): 73%
IC50 (K562 [2]): 160 nM
IC50 [3]: 318000 nM
Activity [4]: 24.31%
GI50 (HL-60(TB)): 339 nM
GI50 (K562 [5]): 161 nM
GI50 [6]: 553 nM
GI50 (SR): 221 nM
GI50 (A549): 732 nM
GI50 (HOP-62): 824 nM
GI50 [7]: 1500 nM
GI50 (NCI-H226): 4940 nM
GI50 (NCI-H23): 657 nM
GI50 (NCI-H460): 425 nM
GI50 (NCI-H522): 630 nM
GI50 (HCT-116): 517 nM
GI50 (HCT-15): 253 nM
GI50 (KM12): 308 nM
GI50 (SF-268): 934 nM
GI50 [8]: 249 nM
GI50 (SNB-19): 913 nM
GI50 (SNB-75): 215 nM
GI50 (M14): 389 nM
GI50 (SK-MEL-2): 463 nM
GI50 (SK-MEL-28): 1790 nM
GI50 (UACC-257): 41700 nM
GI50 (UACC-62): 701 nM
GI50 (OVCAR-3): 321 nM
GI50 (OVCAR-5): 1680 nM
GI50 (OVCAR-8): 904 nM
GI50 (NCI/ADR-RES): 344 nM
GI50 (SK-OV-3): 3170 nM
GI50 (A498): 1020 nM
GI50 (ACHN): 1320 nM
GI50 (TK-10): 8110 nM
GI50 (UO-31): 2870 nM
GI50 (PC-3): 428 nM
GI50 (DU-145): 444 nM
GI50 (MCF7): 230 nM
GI50 (MDA-MB-231): 1280 nM
GI50 (MDA-MB-468): 351 nM
GI50 [9]: 692 nM
LC50 [9]: 89100 nM
TGI [9]: 35500 nM
inhibition (Tubulin (Homo sapiens)): inactive
